Measurements from PMC12594201 (Proteins, 2025).

How the values were obtained:
β‐clamp [1] = molecular target: T1, β‐clamp (Escherichia coli, UniProt P0A988); experiment: Calculated fraction of β‐clamp bound / saturation level; assay type: binding, E. coli; conditions: NMR titration, 200 μM β‐clamp with up to 800 μM peptide
Outline: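 Fraction of β-clamp bound computed from the quadratic single-site equation using total protein concentration, total ligand concentration and K_D. […]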

β‐clamp [2] = molecular target: T1, β‐clamp; conditions: literature values; ref [34], [35]; cited from earlier work

T1 sequence (P0A988 whole entry): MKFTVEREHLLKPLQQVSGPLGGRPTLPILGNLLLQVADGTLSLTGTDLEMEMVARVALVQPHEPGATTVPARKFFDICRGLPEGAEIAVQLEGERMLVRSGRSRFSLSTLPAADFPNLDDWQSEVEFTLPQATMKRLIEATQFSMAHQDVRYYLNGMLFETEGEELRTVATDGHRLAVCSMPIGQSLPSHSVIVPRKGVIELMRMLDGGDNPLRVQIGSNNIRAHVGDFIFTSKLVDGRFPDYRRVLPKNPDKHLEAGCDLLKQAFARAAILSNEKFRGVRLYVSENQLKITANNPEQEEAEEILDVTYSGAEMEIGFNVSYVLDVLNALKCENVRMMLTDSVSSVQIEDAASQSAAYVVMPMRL

NH3 ^+‐GWLDPQMERQLVLGL‐COO^— [pol IV*]
saturation level of β‐clamp (β‐clamp [1]): > 98% | Kd (β‐clamp [2]): 2 to 8 µM
